Assay results published in ChEMBL document CHEMBL1139530, “Synthesis and antibacterial properties of novel hydrolyzable cationic amphiphiles. Incorporation of multiple head groups leads to impressive antibacterial activity” (2005).

Key:
Assay type in all cases: functional
Shigella sonnei = test: Minimum bactericidal concentration against Shigella sonnei
Summary of the method: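 A single S. sonnei colony was grown in LB for 12 h at 37 °C with shaking to 10⁷-10⁸ cells/mL, then exposed in tubes to amphiphile from a sterile-water stock, or water as the control, for 5 h at 37 °C with shaking. Diluted samples were spread on LB agar and incubated 24 h at 37 °C. MBC is the lowest concentration leaving no colonies; the value is the mean of three experiments.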

Escherichia coli = test: Minimum bactericidal concentration against Escherichia coli
Summary of the method: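 E. coli from a freeze-dried ampule was streaked on LB agar (37 °C, 24 h), and a single colony was grown in LB for 10 h at 37 °C with shaking to 10⁸-10⁹ cells/mL. Amphiphile from a sterile-water stock, or water as the control, was incubated 5 h at 37 °C with shaking. Dilutions were spread on LB agar for 24 h at 37 °C. MBC is the lowest concentration with no colonies, averaged over three experiments.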

Enterococcus faecalis = test: Minimum bactericidal concentration against Enterococcus faecalis
Summary of the method: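 Spread-plate MBC in LB broth (pH ≈7). E. faecalis came from a blood agar colony and was grown 12 h at 37 °C with shaking to 10⁷-10⁸ cells/mL. Amphiphile was added from a sterile-water stock, with water as the control, then incubated 5 h at 37 °C with shaking. Dilutions were plated on LB agar for 24 h at 37 °C. MBC is the lowest concentration giving no colonies; the value is the mean of three experiments.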

Staphylococcus aureus = test: Minimum bactericidal concentration against Staphylococcus aureus
Summary of the method: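 S. aureus came from a blood agar colony and was grown in LB for 10 h at 37 °C with shaking to 10⁹-10¹⁰ cells/mL. Cells were exposed 5 h at 37 °C with shaking to amphiphile from a sterile-water stock, with water as the control. Dilutions were plated on LB agar for 24 h at 37 °C. MBC is the lowest concentration giving no colonies, averaged over three separate experiments.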

Row | Molecule | MBC (Shigella sonnei) [µM] | MBC (Escherichia coli) [µM] | MBC (Enterococcus faecalis) [µM] | MBC (Staphylococcus aureus) [µM]
1 | CCCCCCCCCCCCCCC(COC(=O)C[n+]1ccccc1)COC(=O)C[n+]1ccccc1 | 8.9 | 8.2 | 10.4 | 13.9
2 | CCCCCCCCCCCCCCC(COC(=O)C[N+](C)(C)C)COC(=O)C[N+](C)(C)C | 14.9 | 9.7 | 12 | 15.1
3 | CCCCCCCCCCCCCCCC[n+]1ccccc1 [CETYLPYRIDINIUM BROMIDE] | 12.4 | 10.4 | 16.3 | 15.6
4 | CCCCCCCCCCCCCCC(COC(=O)C[n+]1ccccc1)(COC(=O)C[n+]1ccccc1)COC(=O)C[n+]1ccccc1 | 3.5 | 6.5 | 4.9 | 5.2
5 | Hexadecyl-trimethyl-ammonium bromide | 18.3 | 16.9 | 18.5 | 18.9
6 | CCCCCCCCCCCCCCCCOC(=O)C[N+](C)(C)C | 33.8 | 20.6 | 22.5 | 24.5
7 | CCCCCCCCCCCCCCC(COC(=O)C[N+](C)(C)C)(COC(=O)C[N+](C)(C)C)COC(=O)C[N+](C)(C)C | 9.6 | 7.3 | 9 | 11.3
